Measurements taken from ChEMBL document CHEMBL1142610, “Phenanthroquinolizidine alkaloids from the roots of Boehmeria pannosa potently inhibit hypoxia-inducible factor-1 in AGS human gastric cancer cells” (J Nat Prod, 2006).
pIC50: −log10 of the molar value. Activity calls are given as the source filed them. The rule behind the calls is not given here.

Legend:
[1] = biological target: T1, Hypoxia inducible factors; HIF-1-alpha, HIF-2-alpha (Homo sapiens, UniProt Q16665+Q99814); assay: Inhibition of hypoxia-induced HIF1 activation in human AGS cells after 16 hrs by pGL3-HRE-luciferase reporter gene assay; assay type: cell-based
Procedure, shortened: (§1)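 AGS cells transiently cotransfected with pGL3-HRE-Luc (six HRE copies from human VEGF gene) plus pRL-CMV, plated 4 × 10^4 cells/well, grown 48 h. Then treated with graded concentrations and held 16 h in hypoxia (1% O2, 94% N2, 5% CO2). Dual-luciferase read-out, firefly normalized to renilla. 17-DMAG positive control. At least three independent experiments.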

[2] = biological target: T1, Hypoxia inducible factors; HIF-1-alpha, HIF-2-alpha; assay: Inhibition of hypoxia-induced HIF1 activation in human AGS cells at 300 nM after 16 hrs by pGL3-HRE-luciferase reporter gene assay; assay type: cell-based; procedure, shortened: as §1
[3] = biological target: Hypoxia-inducible factor 1-alpha (Homo sapiens) (UniProt Q16665); assay: Inhibition of hypoxia-induced HIF1alpha protein accumulation in human AGS cells after 12 hrs by Western blot; assay type: cell-based
Procedure, shortened: (§2)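 AGS cells plated at 1.5 × 10^5 cells/cm2 and left overnight at 37 °C. Pretreated 1 h with graded concentrations, then 12 h hypoxia (1% O2, 94% N2, 5% CO2, 37 °C). Total lysates (50 µg) run on 6% SDS-PAGE. Blotted with monoclonal anti-HIF-1α or anti-HIF-1β, ECL detection. TOPO I served as loading control. At least three experiments.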

[4] = biological target: Aryl hydrocarbon receptor nuclear translocator (Homo sapiens) (UniProt P27540); assay: Inhibition of hypoxia-induced HIF1beta protein accumulation in human AGS cells after 12 hrs by Western blot; assay type: cell-based; procedure, shortened: as §2
AGS = assay: Inhibition of hypoxia-induced VEGF expression in human AGS cells after 16 hrs by RT-PCR analysis; assay type: functional, cell-based
Procedure, shortened: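 AGS cells at 1.5 × 10^5 cells/cm2 pretreated 1 h with graded concentrations, then 16 h hypoxia (1% O2). Total RNA isolated and VEGF transcript detected by RT-PCR: 25 cycles (94 °C 30 s, 58 °C 30 s, 72 °C 1 min). Products run on 2% agarose with ethidium bromide staining. At least three experiments.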

[5] = biological target: T1, Hypoxia inducible factors; HIF-1-alpha, HIF-2-alpha; assay: Inhibition of hypoxia-induced HIF1 activation in human AGS cells at 100 nM after 16 hrs by pGL3-HRE-luciferase reporter gene assay; assay type: cell-based; procedure, shortened: as §1
[6] = Inhibition of hypoxia-induced HIF1 activation; procedure, shortened: as §1

Sequence of Aryl hydrocarbon receptor nuclear translocator (Homo sapiens) (P27540 whole entry): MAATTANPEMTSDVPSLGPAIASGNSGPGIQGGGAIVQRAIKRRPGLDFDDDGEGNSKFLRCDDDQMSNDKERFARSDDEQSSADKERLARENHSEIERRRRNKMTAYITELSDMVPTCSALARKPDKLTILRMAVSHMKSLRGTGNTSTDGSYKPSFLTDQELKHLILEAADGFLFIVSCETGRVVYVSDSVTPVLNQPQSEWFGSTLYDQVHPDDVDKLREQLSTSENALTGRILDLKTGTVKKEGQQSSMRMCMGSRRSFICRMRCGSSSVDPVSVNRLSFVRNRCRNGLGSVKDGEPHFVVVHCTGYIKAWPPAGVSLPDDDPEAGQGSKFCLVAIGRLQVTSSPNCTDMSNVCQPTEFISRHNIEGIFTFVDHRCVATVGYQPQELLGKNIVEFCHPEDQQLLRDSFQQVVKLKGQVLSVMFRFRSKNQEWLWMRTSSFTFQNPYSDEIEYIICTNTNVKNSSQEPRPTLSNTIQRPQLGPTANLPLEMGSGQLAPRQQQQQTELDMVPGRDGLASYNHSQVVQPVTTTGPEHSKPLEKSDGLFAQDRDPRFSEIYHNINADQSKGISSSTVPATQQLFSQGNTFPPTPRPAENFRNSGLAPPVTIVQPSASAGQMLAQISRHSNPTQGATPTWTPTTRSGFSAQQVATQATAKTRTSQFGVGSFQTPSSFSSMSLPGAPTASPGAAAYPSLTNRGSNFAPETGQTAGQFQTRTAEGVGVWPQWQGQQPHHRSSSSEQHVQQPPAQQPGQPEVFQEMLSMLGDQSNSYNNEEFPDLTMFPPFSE
Sequence of Hypoxia-inducible factor 1-alpha (Homo sapiens) (Q16665 whole entry, looked up): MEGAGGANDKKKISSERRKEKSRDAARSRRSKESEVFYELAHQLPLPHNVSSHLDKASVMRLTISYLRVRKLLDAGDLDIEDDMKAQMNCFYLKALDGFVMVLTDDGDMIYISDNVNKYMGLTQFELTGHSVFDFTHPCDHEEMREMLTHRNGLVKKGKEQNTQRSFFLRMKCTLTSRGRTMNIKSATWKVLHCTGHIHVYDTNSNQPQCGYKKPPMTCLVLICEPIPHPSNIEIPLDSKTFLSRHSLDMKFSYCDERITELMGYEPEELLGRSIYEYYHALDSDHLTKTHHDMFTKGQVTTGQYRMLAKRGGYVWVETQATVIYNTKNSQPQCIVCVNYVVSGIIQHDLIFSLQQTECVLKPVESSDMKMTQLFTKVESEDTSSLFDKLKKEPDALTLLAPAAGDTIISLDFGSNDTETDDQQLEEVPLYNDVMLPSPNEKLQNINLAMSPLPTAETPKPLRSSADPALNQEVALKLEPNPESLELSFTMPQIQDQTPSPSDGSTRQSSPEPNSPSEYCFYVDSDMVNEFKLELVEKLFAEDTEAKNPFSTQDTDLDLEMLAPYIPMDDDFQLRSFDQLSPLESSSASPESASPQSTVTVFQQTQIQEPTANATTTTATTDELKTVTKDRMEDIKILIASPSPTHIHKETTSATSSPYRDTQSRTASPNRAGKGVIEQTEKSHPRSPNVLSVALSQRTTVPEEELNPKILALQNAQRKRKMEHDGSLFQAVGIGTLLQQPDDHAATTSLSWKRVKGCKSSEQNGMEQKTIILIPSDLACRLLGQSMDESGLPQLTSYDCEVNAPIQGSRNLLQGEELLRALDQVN

SMILES	IC50 [1]	Activity [2]	Activity [3]	Activity [4]	Activity (AGS)	Activity [5]	pIC50 [6]
COc1ccc2c3c(c4cc(OC)c(OC)cc4c2c1)[C@@H](O)[C@H]1CCCCN1C3	48.1 nM	Active	Dose-dependent effect	inactive	–	–	–
COc1ccc2c3c(c4cc(OC)c(OC)cc4c2c1)C[C@H]1CCCCN1C3 [CRYPTOPLEURINE]	8.7 nM	–	Dose-dependent effect	inactive	Dose-dependent effect	Active	–
COc1ccc([C@@H](O)[C@@H](C)Oc2ccc([C@H]3O[C@H](c4ccc(O[C@H](C)[C@H](O)c5ccc6c(c5)OCO6)c(OC)c4)[C@H](C)[C@H]3C)cc2OC)cc1OC [MANASSANTIN B]	–	–	–	–	–	–	8.52
